Laboratory results published in ChEMBL document CHEMBL1144990, “Alpha1-adrenoceptor antagonists. 6. Structural optimization of pyridazinone-arylpiperazines. Study of the influence on affinity and selectivity of cyclic substituents at the pyridazinone ring and alkoxy groups at the arylpiperazine moiety” (J Med Chem, 2003).

Key:
[1] = biological target: Adrenergic receptor alpha-1 (Rattus norvegicus) (UniProt P15823+P23944+P43140)
[2] = biological target: T1, Adrenergic receptor alpha-1 (Rattus norvegicus, UniProt P15823+P23944+P43140); experiment: Intrinsic activity towards Alpha-1 adrenergic receptor by the displacement of [3H]prazosin from rat cerebral cortex membrane in absence of 1 nM GTP; format: tissue-based
T1 sequence (P15823 whole entry): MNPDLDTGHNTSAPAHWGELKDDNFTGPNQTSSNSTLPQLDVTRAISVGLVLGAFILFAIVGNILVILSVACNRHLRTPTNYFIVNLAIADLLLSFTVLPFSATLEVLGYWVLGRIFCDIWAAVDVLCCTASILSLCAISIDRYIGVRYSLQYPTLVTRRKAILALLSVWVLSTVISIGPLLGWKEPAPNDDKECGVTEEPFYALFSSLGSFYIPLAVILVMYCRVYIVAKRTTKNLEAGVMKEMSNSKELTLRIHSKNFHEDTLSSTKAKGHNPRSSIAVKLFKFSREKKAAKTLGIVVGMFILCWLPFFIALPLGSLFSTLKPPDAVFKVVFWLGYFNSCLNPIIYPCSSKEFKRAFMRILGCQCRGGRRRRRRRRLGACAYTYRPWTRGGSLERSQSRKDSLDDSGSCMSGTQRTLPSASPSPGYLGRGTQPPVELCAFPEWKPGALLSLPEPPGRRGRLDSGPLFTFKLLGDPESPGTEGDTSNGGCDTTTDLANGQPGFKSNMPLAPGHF
T1 sequence (P23944 whole entry): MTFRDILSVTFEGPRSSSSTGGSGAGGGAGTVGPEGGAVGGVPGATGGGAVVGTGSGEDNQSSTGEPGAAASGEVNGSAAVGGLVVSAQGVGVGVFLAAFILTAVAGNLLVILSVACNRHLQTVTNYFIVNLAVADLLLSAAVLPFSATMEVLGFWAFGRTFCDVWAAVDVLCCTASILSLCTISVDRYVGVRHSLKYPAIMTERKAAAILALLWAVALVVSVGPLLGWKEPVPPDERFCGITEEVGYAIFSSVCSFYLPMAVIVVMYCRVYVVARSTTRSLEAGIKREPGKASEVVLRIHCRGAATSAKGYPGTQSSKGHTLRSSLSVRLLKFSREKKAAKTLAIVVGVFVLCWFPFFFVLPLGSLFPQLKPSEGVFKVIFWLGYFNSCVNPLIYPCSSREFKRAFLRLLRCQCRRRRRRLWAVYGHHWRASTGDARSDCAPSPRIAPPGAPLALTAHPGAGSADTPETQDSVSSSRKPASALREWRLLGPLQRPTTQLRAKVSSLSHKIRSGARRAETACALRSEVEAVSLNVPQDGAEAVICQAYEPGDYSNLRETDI
T1 sequence (P43140 whole entry): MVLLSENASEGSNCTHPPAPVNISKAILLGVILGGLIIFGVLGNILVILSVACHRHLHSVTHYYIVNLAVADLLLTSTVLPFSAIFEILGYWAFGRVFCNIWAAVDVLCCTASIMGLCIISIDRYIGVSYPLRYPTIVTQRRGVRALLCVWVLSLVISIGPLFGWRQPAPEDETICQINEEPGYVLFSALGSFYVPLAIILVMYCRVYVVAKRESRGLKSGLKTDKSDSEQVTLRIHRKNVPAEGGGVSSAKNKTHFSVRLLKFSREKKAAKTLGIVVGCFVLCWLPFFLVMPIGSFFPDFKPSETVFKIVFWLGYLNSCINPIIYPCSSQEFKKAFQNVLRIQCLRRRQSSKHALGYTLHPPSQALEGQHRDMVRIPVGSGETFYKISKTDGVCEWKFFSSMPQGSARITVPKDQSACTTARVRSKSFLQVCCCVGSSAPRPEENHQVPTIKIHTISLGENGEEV

[3] = biological target: T2, Adrenergic receptor alpha-2 (Rattus norvegicus, UniProt P22086+P19328+P22909); experiment: Binding affinity for Alpha-2 adrenergic receptor in rat cortex membranes using [3H]rauwolscine as radioligand; format: cell membranes
T2 sequence (P22086 whole entry): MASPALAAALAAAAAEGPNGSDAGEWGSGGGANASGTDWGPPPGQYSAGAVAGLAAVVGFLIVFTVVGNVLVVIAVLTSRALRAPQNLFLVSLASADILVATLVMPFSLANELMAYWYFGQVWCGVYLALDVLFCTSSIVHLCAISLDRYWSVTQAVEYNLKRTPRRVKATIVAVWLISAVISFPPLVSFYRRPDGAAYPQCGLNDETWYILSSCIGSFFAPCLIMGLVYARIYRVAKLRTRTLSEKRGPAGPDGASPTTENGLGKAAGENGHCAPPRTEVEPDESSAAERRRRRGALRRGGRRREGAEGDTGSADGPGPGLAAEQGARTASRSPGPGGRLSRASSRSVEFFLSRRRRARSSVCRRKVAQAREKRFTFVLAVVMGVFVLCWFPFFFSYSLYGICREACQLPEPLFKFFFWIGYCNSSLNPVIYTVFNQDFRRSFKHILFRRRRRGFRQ
T2 sequence (P19328 whole entry): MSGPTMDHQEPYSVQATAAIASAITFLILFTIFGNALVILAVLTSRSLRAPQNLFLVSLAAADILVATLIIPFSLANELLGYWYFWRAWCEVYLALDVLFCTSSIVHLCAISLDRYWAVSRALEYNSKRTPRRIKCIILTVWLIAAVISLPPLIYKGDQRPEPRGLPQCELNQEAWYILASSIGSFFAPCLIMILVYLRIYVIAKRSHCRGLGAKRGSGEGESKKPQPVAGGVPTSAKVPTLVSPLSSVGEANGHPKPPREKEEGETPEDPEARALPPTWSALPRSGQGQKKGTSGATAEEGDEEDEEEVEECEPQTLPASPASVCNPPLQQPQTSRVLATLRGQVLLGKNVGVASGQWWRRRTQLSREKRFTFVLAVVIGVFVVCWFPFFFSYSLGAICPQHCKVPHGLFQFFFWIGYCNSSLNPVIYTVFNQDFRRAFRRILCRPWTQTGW
T2 sequence (P22909 whole entry): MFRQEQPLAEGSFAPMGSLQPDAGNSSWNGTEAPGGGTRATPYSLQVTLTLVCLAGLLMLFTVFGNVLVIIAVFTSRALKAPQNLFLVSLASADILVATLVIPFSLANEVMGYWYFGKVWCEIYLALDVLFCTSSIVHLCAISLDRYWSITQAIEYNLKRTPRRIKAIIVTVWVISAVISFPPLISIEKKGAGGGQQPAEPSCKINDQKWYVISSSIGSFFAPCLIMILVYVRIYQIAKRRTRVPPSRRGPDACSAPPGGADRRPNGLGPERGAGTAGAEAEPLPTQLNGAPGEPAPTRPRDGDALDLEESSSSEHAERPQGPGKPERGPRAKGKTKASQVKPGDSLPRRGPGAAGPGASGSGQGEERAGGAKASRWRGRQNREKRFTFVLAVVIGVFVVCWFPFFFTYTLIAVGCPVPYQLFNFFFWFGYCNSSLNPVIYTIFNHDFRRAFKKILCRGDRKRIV

[4] = biological target: T3, 5-hydroxytryptamine receptor 1A (Rattus norvegicus, UniProt P19327); experiment: Displacement of [3H]8-OH-DPAT from 5-hydroxytryptamine 1A receptor of rat cortex membranes; format: cell membranes, Membrane
T3 sequence (P19327 whole entry): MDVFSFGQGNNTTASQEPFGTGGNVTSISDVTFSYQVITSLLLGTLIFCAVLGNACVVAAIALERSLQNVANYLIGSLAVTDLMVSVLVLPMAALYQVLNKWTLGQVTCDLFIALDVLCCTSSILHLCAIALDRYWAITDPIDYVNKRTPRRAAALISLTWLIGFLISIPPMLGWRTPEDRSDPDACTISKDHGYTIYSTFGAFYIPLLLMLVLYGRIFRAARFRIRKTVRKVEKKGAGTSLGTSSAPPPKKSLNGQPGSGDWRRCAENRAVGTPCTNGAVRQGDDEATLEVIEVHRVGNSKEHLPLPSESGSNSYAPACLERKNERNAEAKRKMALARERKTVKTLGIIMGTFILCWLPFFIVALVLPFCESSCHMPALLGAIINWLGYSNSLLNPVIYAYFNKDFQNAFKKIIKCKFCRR
In short: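 Competition binding with seven drug concentrations, each in triplicate, across three separate experiments. IC50 values were converted to Ki by the Cheng–Prusoff equation, Ki = IC50/(1 + [L]/Kd), where [L] is the radioligand concentration and Kd its dissociation constant. Ki is reported as mean ± SD.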

[5] = biological target: T1, Adrenergic receptor alpha-1; experiment: Binding affinity for Alpha-1 adrenergic receptor in rat cortex membranes using [3H]-prazosin as radioligand; format: cell membranes
[6] = biological target: T1, Adrenergic receptor alpha-1; experiment: Intrinsic activity towards Alpha-1 adrenergic receptor by the displacement of [3H]prazosin from rat cerebral cortex membrane in presence of 1 nM GTP.; format: tissue-based

CC(C)Oc1ccccc1N1CCN(CCCCCCCn2ncc(N3CCN(CC4COc5ccccc5O4)CC3)c(Cl)c2=O)CC1 (configuration not stated)
GTP shift [1]: 1.4
Ki [2]: 0.23 nM
Ki [3]: 3.34 nM
Ki [4]: 2.47 nM
Ki [5]: 0.31 nM
Ki [6]: 0.33 nM

CC(C)Oc1ccccc1N1CCN(CCCCCCCn2ncc(N3CCN(C(=O)c4ccco4)CC3)c(Cl)c2=O)CC1
GTP shift [1]: 1.7
Ki [2]: 0.047 nM
Ki [4]: 0.9 nM
Ki [6]: 0.081 nM

COc1cc2nc(N3CCN(C(=O)c4ccco4)CC3)nc(N)c2cc1OC
GTP shift [1]: 1.2

CCOc1ccccc1N1CCN(CCCCCCCn2ncc(N3CCN(CC4COc5ccccc5O4)CC3)c(Cl)c2=O)CC1 (configuration not stated)
Ki [3]: 2.16 nM
Ki [4]: 49.8 nM
Ki [5]: 0.42 nM

COc1ccccc1OCCN1CCN(c2cnn(CCCCCCCN3CCN(c4ccccc4OC)CC3)c(=O)c2Cl)CC1
Ki [5]: 1.45 nM

CCOc1ccccc1OCCN1CCN(c2cnn(CCCCCCCN3CCN(c4ccccc4OCC)CC3)c(=O)c2Cl)CC1
Ki [4]: 1.32 nM

CC(C)Oc1ccccc1N1CCN(CCCCCCCn2ncc(Cl)c(N3CCN(CC4COc5ccccc5O4)CC3)c2=O)CC1 (configuration not stated)
Ki [3]: 13.4 nM
Ki [4]: 1.52 nM
Ki [5]: 0.32 nM

COc1ccccc1N1CCN(CCCCCCCn2ncc(Cl)c(N3CCN(C(=O)c4ccco4)CC3)c2=O)CC1
Ki [3]: 1.23 nM
Ki [4]: 0.42 nM
Ki [5]: 0.37 nM

CCOc1ccccc1OCCN1CCN(c2cnn(CCCCCCCN3CCN(c4ccccc4OC)CC3)c(=O)c2Cl)CC1
Ki [4]: 0.82 nM

CCOc1ccccc1OCCN1CCN(c2cnn(CCCCCCCN3CCN(c4ccccc4OC(C)C)CC3)c(=O)c2Cl)CC1
GTP shift [1]: 0.8
Ki [2]: 0.28 nM
Ki [4]: 2.54 nM
Ki [6]: 0.22 nM

COc1ccccc1N1CCN(CCCCCCCn2ncc(Cl)c(N3CCN(CC4COc5ccccc5O4)CC3)c2=O)CC1 (configuration not stated)
Ki [3]: 1.45 nM
Ki [4]: 0.4 nM
Ki [5]: 0.54 nM

COc1ccccc1N1CCN(CCCCCCCn2ncc(N3CCN(CC4COc5ccccc5O4)CC3)c(Cl)c2=O)CC1 (configuration not stated)
Ki [3]: 0.85 nM
Ki [4]: 11.1 nM
Ki [5]: 1.68 nM

CC(C)Oc1ccccc1N1CCN(CCCCCCCn2ncc(Cl)c(N3CCN(C(=O)c4ccco4)CC3)c2=O)CC1
Ki [3]: 0.66 nM
Ki [4]: 1.16 nM
Ki [5]: 0.08 nM

CCOc1ccccc1N1CCN(CCCCCCCn2ncc(Cl)c(N3CCN(C(=O)c4ccco4)CC3)c2=O)CC1
Ki [3]: 0.8 nM
Ki [4]: 0.35 nM
Ki [5]: 0.23 nM

CCOc1ccccc1N1CCN(CCCCCCCn2ncc(Cl)c(N3CCN(CC4COc5ccccc5O4)CC3)c2=O)CC1 (configuration not stated)
Ki [3]: 2.4 nM
Ki [4]: 1.02 nM
Ki [5]: 0.43 nM
